Experimental data: ChEMBL document CHEMBL1143965, “N-Phenyl-N'-(2-chloroethyl)ureas (CEUs) as potential antineoplastic agents. Part 3: role of carbonyl groups in the covalent binding to the colchicine-binding site” (2008)

Key:
Assay type in all cases: functional
M21 [1] = assay: Cell cycle arrest in human M21 cells by accumulation at G2/M phase at 3 uM after 24 hrs by flow cytometry
Summary of the method: (§1)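 Exponentially growing M21 cells were exposed to drug (DMSO vehicle, <0.5% v/v) for 24 h, then collected and fixed with ice-cold ethanol. 5×10^5 cells were stained in PBS with 50 µg/mL propidium iodide plus 40 U/mL RNase A for 30 min at room temperature. Phase distribution was measured by flow cytometry.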

MCF7 = assay: Antiproliferative activity against human MCF7 cells after 48 hrs; settings: MCF7, 48 h
Summary of the method: (§2)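 NCI-style sulforhodamine B growth assay. Cells in high-glucose DMEM with 5% iron-supplemented bovine calf serum were preincubated 24 h at 37 °C, 5% CO2. Drugs in DMSO (final <0.5%) were added at 0.1–100 µM final for 48 h. Cells were fixed with cold TCA (10% final, 60 min, 4 °C), stained with 0.1% SRB, solubilized in 20 mM Tris, and read at 585 nm against a day-0 plate. GI50 was taken; at least two runs in triplicate.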

HT-29 = assay: Antiproliferative activity against human HT29 cells after 48 hrs; settings: HT-29, 48 h; summary of the method: as §2
M21 [2] = assay: Cell cycle arrest in human M21 cells by accumulation at G2/M phase at 10 uM after 24 hrs by flow cytometry; summary of the method: as §1
M21 [3] = assay: Cell cycle arrest in human M21 cells by accumulation at G0/G1 phase at 10 uM after 24 hrs by flow cytometry; summary of the method: as §1
M21 [4] = assay: Antiproliferative activity against human M21 cells after 48 hrs; settings: M21, 48 h; summary of the method: as §2
M21 [5] = assay: Induction of apoptosis in human M21 cells at 3 uM
M21 [6] = assay: Induction of apoptosis in human M21 cells at 10 uM
M21 [7] = assay: Cell cycle arrest in human M21 cells by accumulation at S phase at 10 uM after 24 hrs by flow cytometry; summary of the method: as §1
M21 [8] = assay: Cell cycle arrest in human M21 cells by accumulation at S phase at 3 uM after 24 hrs by flow cytometry; summary of the method: as §1
M21 [9] = assay: Cell cycle arrest in human M21 cells by accumulation at G0/G1 phase at 3 uM after 24 hrs by flow cytometry; summary of the method: as §1
M21 [10] = assay: Cell cycle arrest in human M21 cells by accumulation at G2/M phase at 5 uM after 24 hrs by flow cytometry; summary of the method: as §1
M21 [11] = assay: Cell cycle arrest in human M21 cells by accumulation at S phase at 5 uM after 24 hrs by flow cytometry; summary of the method: as §1
M21 [12] = assay: Cell cycle arrest in human M21 cells by accumulation at G2/M phase at 15 uM after 24 hrs by flow cytometry; summary of the method: as §1
M21 [13] = assay: Induction of apoptosis in human M21 cells at 5 uM
M21 [14] = assay: Cell cycle arrest in human M21 cells by accumulation at G0/G1 phase at 15 uM after 24 hrs by flow cytometry; summary of the method: as §1
M21 [15] = assay: Cell cycle arrest in human M21 cells by accumulation at G0/G1 phase at 5 uM after 24 hrs by flow cytometry; summary of the method: as §1
M21 [16] = assay: Cell cycle arrest in human M21 cells by accumulation at S phase at 15 uM after 24 hrs by flow cytometry; summary of the method: as §1
M21 [17] = assay: Induction of apoptosis in human M21 cells at 15 uM
M21 [18] = assay: Cell cycle arrest in human M21 cells by accumulation at G2/M phase at 21 uM after 24 hrs by flow cytometry; summary of the method: as §1
M21 [19] = assay: Induction of apoptosis in human M21 cells at 7 uM
M21 [20] = assay: Induction of apoptosis in human M21 cells at 175 uM
M21 [21] = assay: Cell cycle arrest in human M21 cells by accumulation at G2/M phase at 7 uM after 24 hrs by flow cytometry; summary of the method: as §1
M21 [22] = assay: Cell cycle arrest in human M21 cells by accumulation at G0/G1 phase at 7 uM after 24 hrs by flow cytometry; summary of the method: as §1
M21 [23] = assay: Cell cycle arrest in human M21 cells by accumulation at G0/G1 phase at 175 uM after 24 hrs by flow cytometry; summary of the method: as §1
M21 [24] = assay: Cell cycle arrest in human M21 cells by accumulation at S phase at 7 uM after 24 hrs by flow cytometry; summary of the method: as §1
M21 [25] = assay: Cell cycle arrest in human M21 cells by accumulation at S phase at 175 uM after 24 hrs by flow cytometry; summary of the method: as §1
M21 [26] = assay: Cell cycle arrest in human M21 cells by accumulation at G2/M phase at 175 uM after 24 hrs by flow cytometry; summary of the method: as §1
M21 [27] = assay: Induction of apoptosis in human M21 cells at 21 uM
M21 [28] = assay: Cell cycle arrest in human M21 cells by accumulation at S phase at 21 uM after 24 hrs by flow cytometry; summary of the method: as §1
M21 [29] = assay: Cell cycle arrest in human M21 cells by accumulation at G0/G1 phase at 21 uM after 24 hrs by flow cytometry; summary of the method: as §1
M21 [30] = assay: Cell cycle arrest in human M21 cells by accumulation at S phase at 1.2 uM after 24 hrs by flow cytometry; summary of the method: as §1
M21 [31] = assay: (§3) Cell cycle arrest in human M21 cells by accumulation at G0/G1 phase at 1.2 uM after 24 hrs by flow cytometry; summary of the method: as §1
M21 [32] = assay: Cell cycle arrest in human M21 cells by accumulation at G2/M phase at 4 uM after 24 hrs by flow cytometry; summary of the method: as §1
M21 [33] = assay: as §3; summary of the method: as §1; remark: listed apart in the source
M21 [34] = assay: Induction of apoptosis in human M21 cells at 4 uM
M21 [35] = assay: Induction of apoptosis in human M21 cells at 1.2 uM
M21 [36] = assay: Cell cycle arrest in human M21 cells by accumulation at G0/G1 phase at 4 uM after 24 hrs by flow cytometry; summary of the method: as §1
M21 [37] = assay: Cell cycle arrest in human M21 cells by accumulation at S phase at 4 uM after 24 hrs by flow cytometry; summary of the method: as §1

| Compound | GI50 (MCF7) [µM] | GI50 (HT-29) [µM] | GI50 (M21 [4]) [µM] | other results |
| --- | --- | --- | --- | --- |
| O=C(O)CCCCCc1cccc(NC(=O)NCCCl)c1 | > 100 | 35.9 | 47.5 |  |
| CCOC(=O)CCCCCc1cccc(NC(=O)NCCCl)c1 | 22.5 | 19.8 | 17.7 |  |
| CC(=O)c1cccc(NC(=O)NCCCl)c1 | > 100 | > 100 | > 100 |  |
| COC(=O)c1cccc(NC(=O)NCCCl)c1 | > 100 | 80.2 | 86.2 |  |
| CCOC(=O)c1cccc(NC(=O)NCCCl)c1 | > 100 | > 100 | 96.4 |  |
| O=C(O)Cc1cccc(NC(=O)NCCCl)c1 | > 100 | > 100 | > 100 |  |
| O=C(NCCCl)Nc1cccc(C(=O)O)c1 | 82.9 | 68.1 | 67.9 |  |
| CCOC(=O)Cc1cccc(NC(=O)NCCCl)c1 | > 100 | > 100 | > 100 |  |
| NC(=O)c1cccc(NC(=O)NCCCl)c1 | > 100 | > 100 | > 100 |  |
| NC(=O)Cc1cccc(NC(=O)NCCCl)c1 | > 100 | > 100 | > 100 |  |
| COC(=O)Cc1cccc(NC(=O)NCCCl)c1 | > 100 | 82.7 | > 100 |  |
| O=C(O)CCCCc1cccc(NC(=O)NCCCl)c1 | > 100 | > 100 | > 100 |  |

These reach a lower GI50 (MCF7). Values come first.

| GI50 (MCF7) [µM] | GI50 (HT-29) [µM] | Compound | GI50 (M21 [4]) [µM] | other results |
| --- | --- | --- | --- | --- |
| 1.6 | 0.96 | CCCCCc1cccc(NC(=O)NCCCl)c1 | 0.87 | Activity (M21 [1]): 50%; Activity (M21 [2]): 49%; Activity (M21 [3]): 6%; Activity (M21 [5]): 18%; Activity (M21 [6]): 31%; Activity (M21 [7]): 7%; Activity (M21 [8]): 11%; Activity (M21 [9]): 14% |
| 1.9 | 0.84 | COCCCCCc1cccc(NC(=O)NCCCl)c1 | 0.94 | Activity (M21 [1]): 37%; Activity (M21 [2]): 52%; Activity (M21 [3]): 7%; Activity (M21 [5]): 14%; Activity (M21 [6]): 24%; Activity (M21 [7]): 9%; Activity (M21 [8]): 14%; Activity (M21 [9]): 29% |
| 21.8 | 5.7 | NC(=O)CCCCCc1cccc(NC(=O)NCCCl)c1 | 8.9 |  |
| 11.2 | 3.6 | NC(=O)CCCCc1cccc(NC(=O)NCCCl)c1 | 5.7 |  |
| 2 | 0.6 | CC(=O)CCCCc1cccc(NC(=O)NCCCl)c1 | 1.1 | Activity (M21 [10]): 25%; Activity (M21 [11]): 13%; Activity (M21 [12]): 53%; Activity (M21 [13]): 11%; Activity (M21 [14]): 6%; Activity (M21 [15]): 44%; Activity (M21 [16]): 10%; Activity (M21 [17]): 23% |
| 15.1 | 8.1 | COC(=O)CCCCc1cccc(NC(=O)NCCCl)c1 | 7.3 | Activity (M21 [18]): 20%; Activity (M21 [19]): 4%; Activity (M21 [20]): 19%; Activity (M21 [21]): 14%; Activity (M21 [22]): 46%; Activity (M21 [23]): 18%; Activity (M21 [24]): 36%; Activity (M21 [25]): 1%; Activity (M21 [26]): 62%; Activity (M21 [27]): 6%; Activity (M21 [28]): 34%; Activity (M21 [29]): 40% |
| 8.7 | 8.2 | CCOC(=O)CCCCc1cccc(NC(=O)NCCCl)c1 | 11 |  |
| 3.9 | 0.9 | CC(=O)CCCCCc1cccc(NC(=O)NCCCl)c1 | 2.1 | Activity (M21 [10]): 48%; Activity (M21 [11]): 18%; Activity (M21 [12]): 53%; Activity (M21 [13]): 21%; Activity (M21 [14]): 11%; Activity (M21 [15]): 10%; Activity (M21 [16]): 18%; Activity (M21 [17]): 16% |
| 10.2 | 7.2 | COC(=O)CCCCCc1cccc(NC(=O)NCCCl)c1 | 7.1 | Activity (M21 [18]): 15%; Activity (M21 [19]): 4%; Activity (M21 [20]): 19%; Activity (M21 [21]): 14%; Activity (M21 [22]): 45%; Activity (M21 [23]): 8%; Activity (M21 [24]): 37%; Activity (M21 [25]): 1%; Activity (M21 [26]): 72%; Activity (M21 [27]): 5%; Activity (M21 [28]): 31%; Activity (M21 [29]): 49% |
| 0.48 | 0.16 | O=C(NCCCl)Nc1cccc(CCCCCO)c1 | 0.27 | Activity (M21 [30]): 11%; Activity (M21 [31]): 50%; Activity (M21 [32]): 53%; Activity (M21 [33]): 50%; Activity (M21 [34]): 27%; Activity (M21 [35]): 12%; Activity (M21 [36]): 6%; Activity (M21 [37]): 7% |
